Data reported in ChEMBL document CHEMBL1131460, “2-substituted (2SR)-2-amino-2-((1SR,2SR)-2-carboxycycloprop-1-yl)glycines as potent and selective antagonists of group II metabotropic glutamate receptors. 2. Effects of aromatic substitution, pharmacological characterization, and bioavailability” (J Med Chem, 1998).

How the values were obtained:
[1] = Plasma concentration after 2 hr at a dose of 10 mg/kg when administered perorally; conditions: po
[2] = Clearance rate in rat plasma when administered intraperitoneally at a dose of 10 mg/kg; format: ADME, organism-based; design: dose 10 mg/kg, route intraperitoneal; conditions: ip, read-out: Clp (converted)
How it was run: (§1)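 Male Fischer 344 rats were dosed at 10 mg/kg iv, 10 mg/kg ip, or 10 or 100 mg/kg po, with five rats per route and dose. One rat was sampled for blood and brain at each time: 0.25, 0.5, 1, 2 and 4 h after iv/ip, and 0.5, 1, 2, 4 and 6 h after po. Plasma and brain homogenates were derivatized, extracted and quantified by negative-ion chemical ionization GCMS (LOQ 100 pg/mL plasma, 1 ng/g brain).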

Rattus norvegicus [3] = experiment: Area under curve was evaluated in rat plasma when administered intraperitoneally at a dose of 10 mg/kg for infinite hours; format: ADME, organism-based; design: time infinity, dose 10 mg/kg, route intraperitoneal; conditions: in vivo, ip; how it was run: as §1
[4] = Half-life in rat plasma when administered intravenously at a dose of 10 mg/kg; format: ADME, organism-based; design: dose 10 mg/kg, route intravenous; conditions: iv; how it was run: as §1
[5] = Plasma concentration after 0.5 hr at a dose of 10 mg/kg when administered intraperitoneally; conditions: ip
[6] = Brain concentration after 6 hr at a dose of 100 mg/kg when administered perorally; conditions: po
[7] = Maximum concentration achieved in rat brain when administered perorally at a dose of 10 mg/kg; format: ADME, organism-based; design: dose 10 mg/kg, route oral; conditions: po
How it was run: (§2)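 Male Fischer 344 rats dosed iv or ip at 10 mg/kg, or orally at 10 or 100 mg/kg; five rats per route and dose. Blood and brain taken from one rat per time point (0.25, 0.5, 1, 2, 4 h after iv/ip; 0.5, 1, 2, 4, 6 h after po). Plasma and brain homogenates derivatized, extracted, assayed by negative-ion chemical ionization GCMS (LOQ 100 pg/mL plasma, 1 ng/g brain).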

in vivo = conditions: plasma, ip, 10 mg/kg
Rattus norvegicus [8] = experiment: Area under curve was evaluated in rat brain when administered intraperitoneally at a dose of 10 mg/kg for infinite hours; format: ADME, organism-based; design: time infinity, dose 10 mg/kg, route intraperitoneal; conditions: in vivo, ip
Rattus norvegicus [9] = experiment: Bioavailability was evaluated in rat plasma when administered intraperitoneally at a dose of 10 mg/kg; format: ADME, organism-based; conditions: in vivo, ip
Rattus norvegicus [10] = experiment: Area under curve was evaluated in rat plasma when administered perorally at a dose of 10 mg/kg for 4 or 6 hours; format: ADME, organism-based; design: dose 10 mg/kg, route oral; conditions: in vivo, po; how it was run: as §1
[11] = Time of maximum concentration achieved in rat brain when administered perorally at a dose of 100 mg/kg; format: ADME, organism-based; design: dose 100 mg/kg, route oral; conditions: po; how it was run: as §2
[12] = Brain concentration after 6 hr at a dose of 10 mg/kg when administered perorally; conditions: po
[13] = Plasma concentration after 0.5 hr at a dose of 100 mg/kg when administered perorally; conditions: po
[14] = Maximum concentration achieved in rat brain when administered intravenously at a dose of 10 mg/kg; format: ADME, organism-based; design: dose 10 mg/kg, route intravenous; conditions: iv; how it was run: as §2
Rattus norvegicus [15] = experiment: Volume of distribution in rat plasma when administered intravenously at a dose of 10 mg/kg; conditions: in vivo, iv
[16] = Plasma concentration after 1 hr at a dose of 100 mg/kg when administered perorally; conditions: po
[17] = Time of maximum concentration achieved in rat plasma when administered intravenously at a dose of 10 mg/kg; format: ADME, organism-based; design: dose 10 mg/kg, route intravenous; conditions: iv; how it was run: as §2
[18] = Plasma concentration after 1 hr at a dose of 10 mg/kg when administered perorally; conditions: po
[19] = Binding affinity for Group II Metabotropic glutamate receptor was measured using [3H]glutamate in rat forebrain membranes; format: cell membranes, Membrane
How it was run: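 ACPD-sensitive [³H]glutamate binding to group II mGluRs in rat forebrain membranes, reported as IC50. Most values are single-point determinations; others are averages of two or three determinations. Values in parentheses are percent radioligand displacement at 1 μM.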

[20] = Plasma concentration after 6 hr at a dose of 10 mg/kg when administered perorally; conditions: po
[21] = Brain concentration after 4 hr at a dose of 10 mg/kg when administered intraperitoneally; conditions: ip
Rattus norvegicus [22] = experiment: Area under curve was evaluated in rat brain when administered intravenously at a dose of 10 mg/kg for infinite hours; format: ADME, organism-based; design: time infinity, dose 10 mg/kg, route intravenous; conditions: in vivo, iv
[23] = Brain concentration after 4 hr at a dose of 10 mg/kg when administered intravenously; conditions: iv
[24] = Plasma concentration after 1 hr at a dose of 10 mg/kg when administered intravenously; conditions: iv
[25] = Plasma concentration after 1 hr at a dose of 10 mg/kg when administered intraperitoneally; conditions: ip
[26] = Time of maximum concentration achieved in rat plasma when administered intraperitoneally at a dose of 10 mg/kg; format: ADME, organism-based; design: dose 10 mg/kg, route intraperitoneal; conditions: ip; how it was run: as §2
[27] = Maximum concentration achieved in rat plasma when administered intraperitoneally at a dose of 10 mg/kg; format: ADME, organism-based; design: dose 10 mg/kg, route intraperitoneal; conditions: ip; how it was run: as §2
Rattus norvegicus [28] = experiment: Area under curve was evaluated in rat plasma when administered intraperitoneally at a dose of 10 mg/kg for 4 or 6 hours; format: ADME, organism-based; design: dose 10 mg/kg, route intraperitoneal; conditions: in vivo, ip; how it was run: as §1
Rattus norvegicus [29] = experiment: Area under curve was evaluated in rat brain when administered perorally at a dose of 100 mg/kg for 4 or 6 hours; format: ADME, organism-based; design: dose 100 mg/kg, route oral; conditions: in vivo, po
[30] = Brain concentration after 4 hr at a dose of 100 mg/kg when administered perorally; conditions: po
Rattus norvegicus [31] = experiment: Area under curve was evaluated in rat brain when administered perorally at a dose of 10 mg/kg for 4 or 6 hours; format: ADME, organism-based; design: dose 10 mg/kg, route oral; conditions: in vivo, po
[32] = Volume of distribution in rat plasma when administered intraperitoneally at a dose of 10 mg/kg; conditions: ip

concentration at 2 h [1]: 50 ng/mL
CL/F [2]: 13 mL/min/kg
AUC (Rattus norvegicus [3]): 12800 ng·h/mL
half-life [4]: 28.8 min
concentration at 0.5 h [5]: 10700 ng/mL
concentration at 6 h [6]: 29.6 ng/g
Cmax [7]: 7.4 ng/g
concentration at 0.25 h (in vivo): 14300 ng/mL
AUC (Rattus norvegicus [8]): 1790 ng·h/mL
Bioavailabiility (Rattus norvegicus [9]): 152%
AUC (Rattus norvegicus [10]): 217 ng·h/mL
Tmax [11]: 360 min
concentration at 6 h [12]: 4.8 ng/g
concentration at 0.5 h [13]: 197 ng/mL
Cmax [14]: 243 ng/g
Vd (Rattus norvegicus [15]): 0.83 L/kg
concentration at 1 h [16]: 475 ng/mL
Tmax [17]: 15 min
concentration at 1 h [18]: 48.3 ng/mL
IC50 [19]: 2.9 nM
concentration at 6 h [20]: 17.5 ng/mL
concentration at 4 h [21]: 149 ng/g
AUC (Rattus norvegicus [22]): 1840 ng·h/mL
concentration at 4 h [23]: 145 ng/g
concentration at 1 h [24]: 2440 ng/mL
concentration at 1 h [25]: 4570 ng/mL
Tmax [26]: 15 min
Cmax [27]: 14300 ng/mL
AUC (Rattus norvegicus [28]): 12700 ng·h/mL
AUC (Rattus norvegicus [29]): 120 ng·h/mL
concentration at 4 h [30]: 20.1 ng/g
AUC (Rattus norvegicus [31]): 26.4 ng·h/mL
Vd [32]: 0.49 L/kg
SMILES: N[C@](CC1c2ccccc2Oc2ccccc21)(C(=O)O)[C@H]1C[C@@H]1C(=O)O
